Bioassay records deposited in PubChem BioAssay by Johns Hopkins Ion Channel Center.
Only some compounds are listed: those with a hit (about 2.3% of all), similar ones and a draw of the others.
TRPC6 inh: blocks the mouse TRPC6 cation channel; Q61143; HEK293-TRPC6, membrane potential dye, ACh-evoked depolarization; stronger effect = lower value; B-score at 10 µM; hit rate 1.1% among 310,000; AID 2553;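 active = B-score under library mean minus 3 SD, initial fluorescence not abnormally high, positive integrated signal ratio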;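 also: B-score derived from integrated fluorescence ratio over the kinetic read; more negative B-score means stronger inhibition of depolarization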
Target sequence (Q61143 whole entry, looked up): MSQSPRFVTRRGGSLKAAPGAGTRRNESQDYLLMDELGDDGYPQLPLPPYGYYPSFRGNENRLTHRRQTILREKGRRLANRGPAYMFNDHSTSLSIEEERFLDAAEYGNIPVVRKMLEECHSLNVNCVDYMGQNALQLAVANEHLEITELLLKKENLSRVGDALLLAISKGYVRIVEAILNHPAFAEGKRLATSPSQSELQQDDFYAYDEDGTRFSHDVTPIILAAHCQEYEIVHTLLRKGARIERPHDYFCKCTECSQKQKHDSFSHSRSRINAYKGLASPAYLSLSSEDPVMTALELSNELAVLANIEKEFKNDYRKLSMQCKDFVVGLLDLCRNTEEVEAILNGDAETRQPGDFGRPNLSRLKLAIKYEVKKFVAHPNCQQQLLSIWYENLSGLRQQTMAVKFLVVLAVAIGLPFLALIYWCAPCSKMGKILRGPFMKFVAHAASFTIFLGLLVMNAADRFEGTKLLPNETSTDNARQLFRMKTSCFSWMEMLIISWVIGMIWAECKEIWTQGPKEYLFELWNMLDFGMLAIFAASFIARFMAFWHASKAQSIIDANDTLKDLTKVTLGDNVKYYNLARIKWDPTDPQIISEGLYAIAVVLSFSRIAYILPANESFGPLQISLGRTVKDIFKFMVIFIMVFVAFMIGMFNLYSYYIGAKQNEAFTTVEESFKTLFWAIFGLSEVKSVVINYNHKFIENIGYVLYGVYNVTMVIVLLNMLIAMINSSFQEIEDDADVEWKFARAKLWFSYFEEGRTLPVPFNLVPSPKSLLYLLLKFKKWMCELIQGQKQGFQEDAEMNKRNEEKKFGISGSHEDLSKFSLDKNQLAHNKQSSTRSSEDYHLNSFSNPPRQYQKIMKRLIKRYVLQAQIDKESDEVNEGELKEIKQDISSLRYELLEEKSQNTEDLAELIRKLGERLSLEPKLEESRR
TRPC6 activator: mouse TRPC6 channel activation | Q61143 | HEK293-TRPC6 membrane potential dye fluorescence; stronger effect = higher value | B-score at 10 µM | hit rate 0.13% among 310,000;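 active = B-score of the integrated fluorescence ratio above library mean plus 3 SD, and starting fluorescence ratio within library mean plus 5 SD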;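 also: higher score means more depolarization so channel activation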
TRPC4 potent: allosterically enhances the mouse TRPC4 cation channel | hit rate 0.42% among 310,000 | HEK293 TRPC4beta/mu-opioid, DAMGO EC20, Fluo-4 Ca2+ flux; stronger effect = higher value | B-score at 10 µM | Q9QUQ5;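 active = B-score of calcium response area above 5 SD of library B-scores, with initial fluorescence ratio within 5 SD of library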
TRPC4 inh: TRPC4 (mouse) channel inhibition; Q9QUQ5; HEK293 TRPC4beta/mu-opioid, DAMGO-evoked Fluo4 calcium flux; stronger effect = lower value; B-score at 10 µM; hit rate 0.39% among 300,000; AID 2247;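 active = B-score over 3 SD under the library average, no early fluorescence shift, positive overall ratio signal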
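test system = HEK293 cells with stable TRPC4beta plus mu-opioid receptor expression | detection = Fluo4 Ca2+ flux fluorescence | read-out = integrated fluorescence ratio relative to baseline, converted to per-well B score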
TRPC4 agonist: opens the mouse TRPC4 cation channel; Q9QUQ5; HEK293 TRPC4beta/mu-opioid, Fluo4 calcium fluorescence; stronger effect = higher value; B-score at 10 µM; hit rate 0.49% among 310,000; AID 2237;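 active = B-score above 5 SD of library B-scores, and initial fluorescence ratio not above library mean plus 5 SD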;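 also: positive B-score marks a calcium rise read as TRPC4 activation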
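Incubation: 45 min room-temperature Fluo4 loading, 110 s read / System: HEK293 cells stably co-expressing mouse TRPC4beta and mu-opioid receptor / Signal: Fluo4 fluorescence, kinetic / Control set: buffer (low) and maximal DAMGO (high) / Measure: integrated baseline-normalised fluorescence ratio, converted to per-well B score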
Numbers stand for hits; - = inactive.

SMILES	TRPC6 inh	TRPC6 activator	TRPC4 potent	TRPC4 inh	TRPC4 agonist
CC(C)(Sc1cc(C(C)(C)C)c(O)c(C(C)(C)C)c1)Sc1cc(C(C)(C)C)c(O)c(C(C)(C)C)c1	-	-	-	-	83
Cc1ccc(C)c(N(C(=O)c2snc(C(N)=O)c2N)C(C(=O)NCC2CCCO2)c2ccc(C)o2)c1 (stereo not drawn)	-	-	-	-7	-
Clc1ccc(CN2C3=NCCN3c3ccccc32)cc1	-	-	-	-6	-
Cc1ccc(C(=O)c2no[n+]([O-])c2C(=O)c2ccc(C)cc2)cc1	-	-	29	-	-
Cn1c(=O)n(C)c2cc(NC(=O)COc3ccc(Cl)cc3)ccc21	-	-	-	-	-
CCNC(=O)NC1c2ccccc2CSc2ccccc21 (stereo not drawn)	-	-	-	-	-
CN1CCN(C(=O)CCN2C(=O)c3ccccc3C2=O)CC1	-	-	-	-	-
COc1ccc(C2NC(C(=O)O)Cc3c2[nH]c2ccccc32)cc1CN1CCN(c2ccc(F)cc2)CC1 (stereo not drawn)	-	-	-	-6	-
O=C(Cc1nc2ccccc2[nH]1)c1ccc(Br)cc1	-	-	-	-	72
CC(NCCC1(Cc2ccccc2Cl)CCOC(C)(C)C1)c1cccs1 (stereo not drawn)	-	-	-	-	68
O=C(Cc1ccc(S(=O)(=O)N2CCOCC2)s1)Oc1ccc(F)cc1	-	-	-	-	-
COc1ccc(N2CCN(C(=O)c3cn(CC4CCCCC4)nn3)CC2)cc1	-	-	-	-	-
CC(=O)Nc1ccc(S(=O)(=O)Nc2nc3ccccc3nc2N2CCc3ccccc3C2)cc1	-	-	-	-	-
CCc1cccc(OCC(=O)Nc2c[nH]c(=O)[nH]c2=O)c1	-	-	-	-	-
Clc1ccc(OCCn2ccnc2)c2ccccc12	-	-	-	-	53
CCCCN(C)CCCNC(=O)CN1N=C(c2ccc(Cl)cc2)CCC1=O	-	-	12	-	102
CCOC(=O)c1cc2c(=O)n3ccccc3nc2n(Cc2ccco2)c1=NC(=O)c1ccccc1OCC	-	-	-	-	-
COc1ccc(CCN(C(=O)c2snc(C(N)=O)c2N)C(C)C(=O)NC2CCCCC2)cc1OC (stereo not drawn)	-	-	-	-	-
O=C(CCNC(=O)c1ccc(Br)cc1)Nc1ccccc1N1CCCC1	-	-	-	-	-
CCc1ccc(NC(=O)N(CCN(C)C)C(C)c2cccnc2)cc1 (stereo not drawn)	-	-	-	-	72
O=C1NC2(CCc3ccccc3C2)C(=O)N1CCOc1cccc(Cl)c1 (stereo not drawn)	-	-	-	-	-
CCc1ccc(N(C(=O)c2snc(C(N)=O)c2N)C(C(=O)NC2CCCC2)c2ccco2)cc1 (stereo not drawn)	-	-	-	-	-
Nc1nc(Nc2cccc(C(F)(F)F)c2)nc(C(F)(F)F)n1	-6.09	-	-	-	-
COc1ccc(N2CCN(CCCNC(=O)c3ccc(CS(=O)(=O)c4ccc(OC)cc4)o3)CC2)cc1	-	-	-	-6	-
COc1ccc(CNCc2cn(-c3cccc(F)c3)nc2-c2ccc(C)o2)cc1	-	-	-	-	103
SMILES	TRPC6 inh	TRPC6 activator	TRPC4 potent	TRPC4 inh	TRPC4 agonist
O=C(Nc1ccc(Cl)cc1)N1CCC(c2nc(-c3cccs3)no2)CC1	-	-	-	-	137
COc1ccccc1C(=O)Nc1ccc2c(c1)CCCN2C(=O)c1cccs1	-	-	-	-6	-
COC(=O)c1ccc(C(=S)NCC2(N(C)C)CCCCC2)cc1	-	-	-	-	101
CC[C@H](NC(=O)c1c(C)c(-c2ccccc2)nc2ccccc12)c1ccccc1	-	13.2	-	-	-
COc1ccccc1-n1c(-c2ccccc2)c[nH]c1=S	-	-	-	-	-
CCc1ccc(Nc2n[n+](-c3ccccc3)c(-c3c(Cl)cccc3Cl)s2)cc1	-	-	-	-	-
COC(=O)C1=C(C)N(Cc2ccccc2)C(=NCCc2ccccn2)N[C@H]1c1cccc(F)c1	-	-	-	-	88
CCNc1c(NC(=O)c2cccs2)c(=O)oc2ccccc12	-	-	-	-	-
